Diaph act CS: compounds boosting diaphorase resazurin reduction – biochemical, uHTS, resorufin fluorescence, counter-screen for diaphorase-coupled primary assays, primary screen | activation factor at 20 µM | 190,000 compounds, 0.005% hits | Diaphorase/resazurin coupled assay, 16 min; active compounds read high; 1 = vehicle wells, 0 = NADH-free wells;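 active = diaphorase activity raised at least twofold by the compound at 20 µM; inactive = activation factor below 2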
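Test system: Clostridium kluyveri diaphorase, purified enzyme; input: enzyme 0.07 U/mL final; buffer or medium: 50 mM HEPES pH 7.4 with 4.542 mM MgCl2, 0.005% Tween 20; also added: 0.114 mM NADH and 0.1 mM resazurin, final amounts; schedule: 16 min enzyme reaction, ambient temperature; technique: fluorescence of resorufin, 544 nm excitation, 590 nm emission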
G6PDH CS: L. mesenteroides G6PDH inhibitors, counter-screen for G6PDH-coupled screening assays, biochemical, Leuconostoc mesenteroides enzyme; glucose-6-phosphate dehydrogenase [Leuconostoc mesenteroides]; Purified L. mesenteroides G6PDH, diaphorase/resazurin coupled fluorescence, 45 min; 200,000 compounds, 0.12% hits; inhibition, % at 5 µM; in the data active = inhibition above about 50%
Diaphorase inh: diaphorase inhibitors and chemical oxidizers, primary screen, counter-screen for diaphorase-coupled primary assays, biochemical, uHTS, resorufin fluorescence | 190,000 compounds, 0.69% hits | diaphorase resazurin-to-resorufin fluorescence, NADH, 16 min; bacterial (C. kluyveri) enzyme, not human | inhibition, % at 20 µM;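 active = primary screen inhibition at 20 µM above a set limit, cut at about 50% in these data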;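 also: plate controls were DMSO with full reaction for no effect and wells lacking NADH for full effect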
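material = Clostridium kluyveri diaphorase enzyme | amount = 0.14 U/mL diaphorase, enzyme working solution | schedule = incubation 16 min, room temperature | detection = fluorescence of resorufin formed from resazurin, Ex 544/Em 590 nm | benchmarks = positive control minus NADH, DMSO neutral control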
FLuc inhib CS: firefly luciferase enzyme inhibitors, primary screen, artefact control for luciferase-based inhibitor screens, biochemical, luminescence, ATPLite; 10 min; 200,000 compounds, 1.5% hits; inhibition, % at 10 µM;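 active = inhibition above about 50% when tested at 10 µM, limit read from the data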
Target sequence (P08659 whole entry, looked up): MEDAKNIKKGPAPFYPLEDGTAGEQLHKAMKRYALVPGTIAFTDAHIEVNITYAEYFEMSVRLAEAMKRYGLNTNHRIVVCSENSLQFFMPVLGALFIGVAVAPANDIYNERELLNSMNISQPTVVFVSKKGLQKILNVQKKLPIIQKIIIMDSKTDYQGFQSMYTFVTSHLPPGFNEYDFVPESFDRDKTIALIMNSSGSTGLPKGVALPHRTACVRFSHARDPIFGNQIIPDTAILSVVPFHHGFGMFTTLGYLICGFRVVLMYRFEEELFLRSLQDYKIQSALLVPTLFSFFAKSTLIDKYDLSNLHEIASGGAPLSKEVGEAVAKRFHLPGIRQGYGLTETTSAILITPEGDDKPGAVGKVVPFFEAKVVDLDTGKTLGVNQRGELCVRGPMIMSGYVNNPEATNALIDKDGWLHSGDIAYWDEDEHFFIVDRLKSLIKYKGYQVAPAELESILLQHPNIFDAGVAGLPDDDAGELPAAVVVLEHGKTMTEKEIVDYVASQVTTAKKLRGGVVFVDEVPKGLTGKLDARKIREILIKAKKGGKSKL
FLuc stim CS: FLuc activators, initial screening, artefact control for FLuc-dependent activation tests, biochemical, ATPlite luminescence; Luciferin 4-monooxygenase (Photinus pyralis), P08659; ATPlite luciferase biochemical, 10 min; 0 = ATP-free wells, 1 = DMSO control; activation factor at 10 µM; 200,000 tested, under 10 active; AID 1027, 2008;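 active = luciferase activation factor, scaled between plate controls, of at least 2 with compound at 10 µM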
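Assay system: Luciferase/luciferin detection reagent, cell-free biochemical luciferase assay / Read-out: luciferase activation / Benchmarks: No-ATP low control, compound-free enzyme-plus-ATP high control / Medium: PBS buffer for ATP / Detection: luminescence measurement of luciferase light output / Schedule: 10 min at ambient temperature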
Numbers without * were called inactive; . = not tested or not shown. An excerpt weighted towards active compounds, which were near 2.3% of everything screened.

SMILES | Diaph act CS | G6PDH CS | Diaphorase inh | FLuc inhib CS | FLuc stim CS
Cc1ccc2nc(-c3ccccc3N)[nH]c2c1 | 0.9 | 18 | 14 | 80* | 0.2
Cc1cccc(-c2cc3c(N=O)c4ccccc4c-3n[nH]2)c1 | 0.9 | 3 | 5 | 63* | 0.4
COc1cccc(C2Nc3c(F)cc(Br)cc3C3C=CCC32)c1OC (configuration not stated) | 0.8 | -4 | 22 | -3 | 1
CCOc1ccc2nc(C)cc(Nc3cccc([N+](=O)[O-])c3)c2c1 | 1 | 7 | 4 | -7 | 1.1
Nc1ccc(/C=C/C(=O)c2ccco2)cc1 | 0.9 | 0 | 13 | 55* | 0.5
CCOC(=O)NC1(Nc2ccc(C)cc2)Oc2ccccc2O1 | 0.5 | 17 | 54* | 2 | 1
C#Cc1ccc([C@@H]2C=C(C(=O)N3CCN(Cc4ccc5c(c4)OCO5)CC3)O[C@H](OCCCCO)C2)cc1 | 0.5 | 5 | 53* | -2 | 1
Cc1ccc(Nc2nc(C3CC3)cs2)cc1 | 0.9 | 1 | 9 | 69* | 0.3
c1coc(CNc2nc(-c3ccncc3)cs2)c1 | 1 | -5 | -2 | 11 | 0.9
Cc1nc(Nc2nc3ccccc3o2)nc2c1CCC2 | 0.8 | 7 | 22 | 66* | 0.3
Oc1ccc(C2=Nn3c(nnc3-c3ccco3)SC2)cc1O | 0.3 | 19 | 70* | 5 | 1
Cc1ccc(N=Nc2ccc(O)c3ncccc23)cc1 | 0.9 | 4 | 5 | -2 | 1
CCOc1ccc2nc(NC(=O)COC)sc2c1 | 0.9 | 0 | 7 | 31 | 0.7
COc1ccc(OC)c(C(C)NC(=O)Nc2cccc(C(C)=O)c2)c1 (configuration not stated) | 0.8 | 15 | 24 | -4 | 1
CC(Sc1ccccc1)C(=O)NN=C1CCN(C)CC1 (configuration not stated) | 1 | 1 | 3 | -4 | 1
COc1cc(C2Nn3c(nnc3-c3ccccc3OC)S2)ccc1O (configuration not stated) | 1.1 | 0 | -7 | -4 | 1
Cc1cc(-c2ccccc2)nc(N/N=C/c2cccnc2)n1 | 0.9 | 5 | 12 | 74* | 0.3
CCOc1ccc(NC(=O)Cc2ccccc2)c([N+](=O)[O-])c1 | 0.9 | -6 | 8 | -1 | 1
Cc1ccccc1C(=O)Nc1ccc2c(C#N)c3nc4ccccc4nc3n2c1 | 0.3 | 33 | 72* | -2 | 1
O=C(NC(c1ccccc1)c1cc(Cl)c2cccnc2c1O)c1cccnc1 (configuration not stated) | 0.9 | 5 | 12 | -6 | 1.1
Cc1c(C(=O)OCC(=O)NCC2CCCO2)cccc1[N+](=O)[O-] (configuration not stated) | 0.9 | 2 | 8 | -5 | 1
COc1ccc(CCNC(=S)NC2CCN(Cc3ccccc3)CC2)cc1 | 1.1 | 0 | -15 | -7 | 1.1
O=C(Nc1nc2ccccc2[nH]1)c1ccccc1 | 0.8 | 5 | 19 | 88* | 0.1
CC(C)(C)OC(=O)N/N=C\c1ccc[nH]1 | 1 | 1 | 4 | 62* | 0.4
Oc1ccccc1-c1cc(-c2ccccc2)no1 | 0.9 | 12 | 10 | 51* | 0.5
SMILES | Diaph act CS | G6PDH CS | Diaphorase inh | FLuc inhib CS | FLuc stim CS
Cc1ccc(-c2csc3nc[nH]c(=S)c23)cc1 | 0.3 | 9 | 70* | 2 | 1
O=Nc1ccc(NOC(=O)c2ccccc2)cc1 | 0.9 | 7 | 10 | 90* | 0.1
CCCCN(CC)C(=O)CSc1nc2n[nH]c(C)c2c(=N)n1-c1cccc(C)c1 | 0.3 | 11 | 66* | -1 | 1
O=C(OCc1ccc(F)cc1)c1ccc2c(c1)-c1ccccc1C2=O | 0.9 | 1 | 13 | -7 | 1.1
O=c1[nH]c2ccccc2nc1Cc1ccccc1 | 1 | 12 | -2 | 0 | 1
CSc1nc(N(CCO)CCO)c2sc3nc(-c4ccco4)c4c(c3c2n1)CCC4 | 0.5 | 7 | 54* | 6 | 0.9
O=C(NCc1ccc(Cl)cc1)c1ccc2nc[nH]c2c1 | 0.9 | 8 | 6 | -5 | 1
Cc1ccc2nc(N3CCCCC3)c(C=O)c(=O)n2c1 | 1 | 6 | 0 | -3 | 1
COc1ccc(C(C)=O)cc1CSc1nnc(-c2ccc(Cl)cc2)n1-c1ccccc1 | 0.7 | 1 | 27 | 1 | 1
O=C(CCC(=O)N1CCOCC1)Nc1nnc(C2CCCCC2)s1 | 1 | 18 | 3 | -2 | 1
COc1ccc(-c2noc(CCCc3ccccc3)n2)cc1OC | 0.7 | -28 | 30 | -3 | 1
COc1ccc(/C=N/n2c(-c3n[nH]c4c3CCC4)n[nH]c2=S)cc1OC | 0.4 | 16 | 63* | 12 | 0.9
Cc1sc2nc[nH]c(=S)c2c1-c1ccccc1 | 0.2 | -8 | 82* | -7 | 1.1
COc1cccc(C(=O)Nc2ccc(C3CC3(Cl)Cl)cc2)c1 (configuration not stated) | 0.8 | -1 | 19 | 58* | 0.4
Oc1ccc(F)c2cccnc12 | 0.5 | 65* | 50* | -2 | 1
CCCNC(=O)N1CCC(C(=O)c2cccc(F)c2)CC1 | 0.8 | 0 | 16 | 2 | 1
CC(/C=N/Nc1nc2ccccc2[nH]1)=C\c1ccccc1 | 0.9 | -39 | 13 | 72* | 0.3
COc1ccccc1CN1CCNC(=O)C1CC(=O)NCc1cn(C)nc1C (configuration not stated) | . | 20 | . | 3 | 1
CCOc1ccc2nc(NC(=O)Nc3cccs3)sc2c1 | 0.8 | 15 | 23 | 67* | 0.3
COc1ccc(NC(=O)c2nc3ccccc3s2)cc1 | 1.1 | -2 | -6 | 61* | 0.4
O=C(CCCc1nc(-c2ccccc2Cl)no1)N1CCOCC1 | 1 | -4 | 1 | -3 | 1
COc1ccc(C(=O)Nc2nnc(-c3ccco3)s2)cc1 | 1 | -1 | -3 | 62* | 0.4
